From ChEMBL document CHEMBL1123352, “Anticonvulsant activity of 2- and 3-aminobenzanilides” (J Med Chem, 1986)
Activity calls are given as the source filed them. The calls are words filed in the database; no cut-off is given here.

Experiments:
Mus musculus [1] = assay: Anticonvulsant activity against subcutaneous pentylenetetrazole induced convulsions in mice 4 hr after ip administration of 600 mg/kg.; type: functional, organism-based; parameters: dose 600 mg/kg
Outline: (§1)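 Male Carworth Farms No. 1 mice were dosed ip with compound in 30% PEG 400, at 30–600 mg/kg, and read at 30 min and 4 h. Pentylenetetrazole was given at 85 mg/kg as a 0.5% solution sc in the posterior midline. Protection meant no single episode of clonic spasms lasting at least 5 s over a 30-min observation.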

Mus musculus [2] = assay: Compound was tested for toxicity by rotarod assay method in mice 30 min after ip administration of 600 mg/kg; No activity; type: organism-based; parameters: dose 600 mg/kg, route intraperitoneal; conditions: in vivo, 0.5 h
Mus musculus [3] = assay: Anticonvulsant activity against maximal electroshock (MES) induced seizures in mice 30 minutes after ip administration of 600 mg/kg; A=Active; type: functional, organism-based; parameters: dose 600 mg/kg
Outline: (§2)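 Male Carworth Farms No. 1 mice were dosed ip with compound in 30% polyethylene glycol 400, at 30, 100 and 300 mg/kg and sometimes 600 mg/kg, and tested 30 min and 4 h later. A drop of 0.9% saline went in the eye, then 60-cycle AC at 50 mA was given for 0.2 s via corneal electrodes. Protection meant abolition of hind limb tonic extension.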

Mus musculus [4] = assay: Anticonvulsant activity against sc pentylenetetrazole induced convulsions in mice 30 minutes after ip administration of 600 mg/kg; A=Active; type: functional, organism-based; parameters: dose 600 mg/kg; outline: as §1
Mus musculus [5] = assay: Anticonvulsant activity against maximal electroshock (MES) induced seizures in mice 4 hours after ip administration of 600 mg/kg.; type: functional, organism-based; parameters: dose 600 mg/kg; outline: as §2
Mus musculus [6] = assay: Compound was tested for toxicity by rotarod assay method in mice 4 hours after ip administration of 600 mg/kg; NA=No activity; type: organism-based; parameters: dose 600 mg/kg, route intraperitoneal; conditions: in vivo
Mus musculus [7] = assay: Compound was tested for toxicity by rotarod assay method in mice after intraperitoneal administration after 4 hours; A=Active; type: organism-based; conditions: in vivo, ip
Mus musculus [8] = assay: Anticonvulsant activity against subcutaneous pentylenetetrazole induced convulsions in mice 30 min after ip administration of 600 mg/kg.; type: functional, organism-based; parameters: dose 600 mg/kg; outline: as §1
Mus musculus [9] = assay: Compound was tested for toxicity by rotarod assay method in mice 30 min after ip administration of 300 mg/kg; A=Active; type: organism-based; parameters: dose 300 mg/kg, route intraperitoneal; conditions: in vivo, 0.5 h
Mus musculus [10] = assay: Anticonvulsant activity against maximal electroshock (MES) induced seizures in mice 4 hours after ip administration of 600 mg/kg; A=Active; type: functional, organism-based; parameters: dose 600 mg/kg; outline: as §2
Mus musculus [11] = assay: Anticonvulsant activity against maximal electroshock (MES) induced seizures in mice 30 minutes after ip administration of 300 mg/kg; A=Active; type: functional, organism-based; parameters: dose 300 mg/kg; outline: as §2
Mus musculus [12] = assay: Compound for anticonvulsant activity against maximal electroshock (MES)-induced seizures in mice after administration; type: functional; outline: as §2
Mus musculus [13] = assay: Compound for anticonvulsant activity against subcutaneous pentylenetetrazole-induced convulsions in mice after administration; type: functional; conditions: sc; outline: as §1

Question: How did the Anticonvulsant activity (Mus musculus [1]) turn out when `Cc1ccc(NC(=O)c2cccc(N)c2)cc1C` was run?
Answer: inactive

Question: And the Toxicity (Mus musculus [2])?
Answer: Not Active

Question: What about the Anticonvulsant activity (Mus musculus [3]) of the same compound?
Answer: Active

Question: And the Anticonvulsant activity (Mus musculus [4])?
Answer: Active

Question: What about the Anticonvulsant activity (Mus musculus [5]) of the same compound?
Answer: inactive

Question: And the Toxicity (Mus musculus [6])?
Answer: Not Active

Question: Which results are given for `CC(C)c1ccccc1NC(=O)c1cccc(N)c1`?
Answer: Anticonvulsant activity (Mus musculus [1]): inactive; Toxicity (Mus musculus [7]): Active; Anticonvulsant activity (Mus musculus [8]): inactive; Toxicity (Mus musculus [9]): Active; Anticonvulsant activity (Mus musculus [10]): Active; Anticonvulsant activity (Mus musculus [11]): Active

Question: How did the ED50 (Mus musculus [12]) turn out when `CCCC(CCC)C(=O)O` [VALPROIC ACID] was run?
Answer: 272 mg/kg

Question: And the ED50 (Mus musculus [13])?
Answer: 149 mg/kg
